Screening data deposited in PubChem by Broad Institute.
The full list was thinned out, with hits kept by preference.
IDH1 mut inh: inhibitors of IDH1 R132H reductase, primary screen, biochemical, plate reader, single point; diaphorase/resazurin fluorescence, 60 min; inhibition, % at 10 µM; hit rate 0.18% among 70,000; in the data active = inhibition above about 34%; inconclusive = no clear call, values can overlap the other calls; inactive = below about 11%;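 note: 0% = DMSO and 100% = no enzyme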
GASC1 inh: inhibitors of GASC-1 (KDM4C) histone demethylase, primary screen, biochemical, single concentration HTS; Lysine-specific demethylase 4C (Homo sapiens), Q9H3R0; GST-KDM4C 2-372, H3K9me3 peptide, LANCE TR-FRET; inhibition, % at 12.5 µM; hit rate 0.15% among 96,000;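 active = mean replicate inhibition above about 25%, with at least 55% of replicates also reaching it, limit read from the data, passing the limit was not always enough; inconclusive = only one of those two conditions met; inactive = neither condition met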
Target sequence (Q9H3R0 2-372 limits assumed): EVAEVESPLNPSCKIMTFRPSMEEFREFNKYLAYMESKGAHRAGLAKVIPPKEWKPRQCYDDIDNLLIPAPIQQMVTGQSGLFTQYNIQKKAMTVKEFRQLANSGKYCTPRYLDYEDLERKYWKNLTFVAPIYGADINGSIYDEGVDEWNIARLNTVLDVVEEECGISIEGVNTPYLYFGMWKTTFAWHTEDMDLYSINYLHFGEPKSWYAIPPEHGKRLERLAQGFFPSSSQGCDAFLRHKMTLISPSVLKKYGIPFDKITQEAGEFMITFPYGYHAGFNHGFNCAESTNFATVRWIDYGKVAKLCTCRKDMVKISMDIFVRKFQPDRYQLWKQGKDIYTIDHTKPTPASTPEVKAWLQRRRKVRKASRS
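Material: GST-tagged GASC-1 (JMJD2C) catalytic fragment, aa 2-372. Input: enzyme final amount 10 nM. Medium: HEPES buffer, pH 7.5, plus ascorbate. Reagent: H3K9me3 peptide substrate, Fe(II), 2-oxoglutarate. Doses: single dose. Times: reaction 30 min RT, detection step 1 h RT. Measured by: LANCE TR-FRET. Evaluation: Fall in 671/618 emission ratio as inhibition.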
T cruzi growth-1: T. cruzi intracellular proliferation inhibitors, primary screen, cell-based, beta-gal Tulahuen parasites, NIH3T3 host, luminescence. T. cruzi beta-gal in NIH3T3, GalScreen luminescence, 90 h. inhibition, % at 8.34 µM. hit rate 5.9% among 77,000;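 active = mean inhibition above about 93%, with at least 55% of replicates each passing it, limit read from the data, passing the limit was not always enough; inconclusive = only one of those two conditions holds; inactive = neither condition holds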
T cruzi growth-2: T. cruzi intracellular proliferation inhibitors, confirmation, cell-based, NIH3T3 host, beta-gal parasite, luminescence, cherry-pick; inhibition, % at 8.35 µM; shares compounds with T cruzi growth-1; T. cruzi beta-gal in NIH3T3, GalScreen luminescence, 90 h; hit rate 72% among 5,600;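 active = mean replicate inhibition above about 95% and at least 55% of replicates individually reaching it, limit read from the data; inconclusive = only one of the two criteria is met; inactive = neither criterion is met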
T cruzi growth-3: inhibitors of intracellular T. cruzi replication, confirmation, NIH3T3 host cells, beta-gal parasites, cherry-pick, set 2; shares compounds with T cruzi growth-1; T. cruzi beta-gal in NIH3T3, GalScreen luminescence, 90 h; inhibition, % at 2.09 µM; hit rate 21% among 5,600; AID 651740, 2012;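 active = mean inhibition above about 95%, with at least 55% of replicates also reaching it, limit read from the data; inconclusive = meets just one of the two conditions; inactive = meets neither condition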;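 note: plate controls were neutral control median for no effect and positive control median for full effect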
3T3 cytotox: cytotoxicity in mouse NIH/3T3 fibroblasts, confirmation, cytotoxicity control for T. cruzi proliferation inhibitor project, cell-based, cherry-pick, single point; shares compounds with T cruzi growth-1; NIH/3T3 viability, CellTiter-Glo ATP luminescence, 90 h; cytotoxicity (signal decrease), % at 8.35 µM; hit rate 14% among 5,600; AID 651742, 2012;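 active = mean signal decrease across replicates above about 35% based on untreated-well scatter, with enough replicates individually passing, limit read from the data; inconclusive = no rule stated though some were filed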;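 note: 0% = median of neutral control wells and 100% = median of positive control wells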
NIH3T3 tox 2: NIH/3T3 fibroblast cytotoxicity, confirmation, cytotoxicity control, cell-based, cherry-pick, single point, set 2; shares compounds with T cruzi growth-1; NIH/3T3 viability, CellTiter-Glo ATP luminescence, 90 h; inhibition, % at 24.9 µM; hit rate 56% among 5,600; AID 651744, 2012;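 active = mean loss of cell viability signal at or above a set limit, and enough replicates individually reaching it; inconclusive = meets only the mean limit or only the replicate share; inactive = meets neither condition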;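 note: 0% = median of neutral control wells and 100% = median of positive control wells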
The depositor's hits bear a star; ? = inconclusive; . = not tested or not shown.

SMILES	IDH1 mut inh	GASC1 inh	T cruzi growth-1	T cruzi growth-2	T cruzi growth-3	3T3 cytotox	NIH3T3 tox 2
Cc1ccc(C(C)C)c(OCC(=O)Nc2cccc3ncccc23)c1	10	.	.	.	.	.	.
CCC(=O)N1CC[C@@H]2[C@H]1c1cc(C#Cc3ccc(F)cc3)ccc1N[C@@H]2CO	.	0	51	.	.	.	.
COCCNC[C@H]1[C@@H](c2ccccc2)[C@@H](CO)N1c1nc(C)c(C)s1	.	0	103*	83	39	-35	-7
COc1ccc(C(=O)c2oc3ccccc3c2NC(=O)COc2ccc(F)cc2)cc1	0	.	.	.	.	.	.
N#Cc1c(C(F)(F)F)cc(-c2ccccc2)nc1SCCC(=O)Nc1ccccc1	0	.	.	.	.	.	.
CC(=O)N1[C@H](CO)[C@@H](c2ccccc2)[C@@H]1CN(CC1CCC1)C(=O)CN(C)C	.	-3	27	.	.	.	.
N#Cc1cccc(-c2ccc([C@H]3[C@@H](CO)N4CCCCN(C(=O)Nc5cccc(F)c5)C[C@H]34)cc2)c1	.	-2	81	.	.	.	.
C[C@@H]1CCCCO[C@@H](CN(C)C(=O)C2CCCCC2)[C@@H](C)CN([C@@H](C)CO)C(=O)c2cc(NS(=O)(=O)c3ccc(Cl)cc3)ccc2O1	-2	1	93	.	.	.	.
CC(C)CC#Cc1ccc2c(c1)O[C@@H](CN(C)C(=O)C1CC1)[C@@H](C)CN([C@@H](C)CO)S2(=O)=O	.	-3	92	.	.	.	.
CC(=O)c1cccc(NC(=O)CSc2nnc(-c3cc4ccccc4cc3O)n2C)c1	0	.	.	.	.	.	.
CN1CCCCN2[C@@H](CO)[C@@H](c3ccc(C#Cc4ccccc4F)cc3)[C@@H]2C1	.	5	93	.	.	.	.
COc1cc(-c2nc3sc4c(c3c(=O)[nH]2)CCCC4)cc(Br)c1OCC(=O)O	0	.	.	.	.	.	.
C[C@H](CO)N1C[C@H](C)[C@@H](CN(C)C(=O)Nc2ccc(F)cc2)OCCCC[C@H](C)Oc2ccc(NC(=O)NC3CCCCC3)cc2C1=O	0	1	?	109*	68	18	-27
COc1cccc(S(=O)(=O)N[C@@H]2CC[C@@H](CCn3cc(-c4ccccn4)nn3)O[C@@H]2CO)c1	-1	2	108*	49	-10	13	23
O=S(=O)(c1ccc(F)cc1)N1CCCCN2[C@H](CO)[C@H](c3ccc(C#CC4CC4)cc3)[C@@H]2C1	.	-1	100	.	.	.	.
C[C@H]1CCCCO[C@@H](CN(C)Cc2ccc(C(=O)O)cc2)[C@@H](C)CN([C@@H](C)CO)C(=O)c2cc(NC(=O)C3CCCCC3)ccc2O1	1	1	-18	.	.	.	.
COc1ccc(NC(=O)Nc2ccc3c(c2)CC(=O)N([C@@H](C)CO)C[C@@H](C)[C@H](CN(C)CC2CCCCC2)O3)cc1	1	0	120*	99*	39	12	104*
CC(C)CC#Cc1ccc2c(c1)O[C@@H](CN(C)C(=O)C1CC1)[C@H](C)CN([C@@H](C)CO)S2(=O)=O	.	-2	104*	104*	59	28	55*
CNC[C@H]1Oc2ncc(C#CCC3CCCC3)cc2C(=O)N([C@H](C)CO)C[C@H]1C	0	-1	?	108*	92	11	106*
N#CCCN(Cc1ccco1)S(=O)(=O)c1ccccc1	0	.	.	.	.	.	.
C[C@@H]1CN([C@H](C)CO)C(=O)c2cc(NC(=O)Nc3ccc(F)cc3)ccc2O[C@@H](C)CCCCO[C@@H]1CN(C)S(=O)(=O)c1ccc(F)cc1	.	0	67	.	.	.	.
CC1=C(C(=O)Nc2ccccc2C)C(c2ccccc2OCc2ccccc2)n2ncnc2N1 (stereo unspecified)	0	.	.	.	.	.	.
COc1cc(NC(=O)COc2cc(C)ccc2C)c(C(=O)O)cc1OC	0	.	.	.	.	.	.
C[C@H](CO)N1C[C@H](C)[C@@H](CN(C)S(=O)(=O)c2ccc(F)cc2)Oc2cc(C#Cc3ccc(F)cc3)ccc2S1(=O)=O	-2	-2	107*	100*	109*	28	65*
O=C(C1CCCC1)N1CCCCN2[C@@H](CO)[C@H](c3ccc(C#CC4CC4)cc3)[C@@H]2C1	.	.	121*	110*	65	40*	82*
SMILES	IDH1 mut inh	GASC1 inh	T cruzi growth-1	T cruzi growth-2	T cruzi growth-3	3T3 cytotox	NIH3T3 tox 2
C[C@H]1CN([C@@H](C)CO)S(=O)(=O)c2ccc(C#Cc3ccccc3)cc2O[C@@H]1CN(C)C	1	-1	102*	105*	41	5	103*
N#C[C@@H]1[C@@H](c2ccc(C#Cc3cccc(F)c3)cc2)[C@H](CO)N1C(=O)C1CCCC1	.	-2	97*	100*	101*	16	79*
Cc1n[nH]c(C)c1Sc1nccc(-c2cccnc2)n1	0	.	.	.	.	.	.
COc1ccc2nc(SCC(=O)NC3CCCCCC3)[nH]c2c1	0	.	.	.	.	.	.
COc1ccc(NC(=O)N2CCCCN3[C@@H](CO)[C@H](c4ccc(C#Cc5ccccn5)cc4)[C@@H]3C2)cc1	.	0	103*	110*	109*	-24	-7
C[C@@H]1CN([C@@H](C)CO)C(=O)c2cc(NC(=O)Nc3ccc4c(c3)OCO4)ccc2O[C@@H]1CN(C)Cc1ccc(Cl)c(Cl)c1	2	-1	?	97*	95	57*	90*
COc1cccc(C(=O)Nc2sc3c(c2C(=O)NCc2cccnc2)CCCC3)c1	0	.	.	.	.	.	.
